The text below walks through data of PubChem BioAssay.

The nature of test [1]: reducers of endogenous Her2 protein level, primary screen, SKBR3 breast tumor cells, AlphaScreen, ATP viability (AID 461;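 active = Her2 level under about 52% in both replicate screens, with viability over 70% of control, limit read from the data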;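 for Her2 level: lower value means less Her2 protein in the cells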;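 for viability: percent of carrier control wells set as 100% viability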). The following applies: 18-24 h, measured here: SKBR3 viability, ATP luminescence, at 10 µM. Background: In Alpha technology, singlet oxygen from a donor bead excites a nearby acceptor bead.
For test [2], the target named is Receptor tyrosine-protein kinase erbB-2 (Homo sapiens) (UniProt P04626). The description is as above. The conditions noted are these: 18-24 h, at 10 µM, stronger effect = lower value.
Sequence of Receptor tyrosine-protein kinase erbB-2 (Homo sapiens) (P04626 whole entry, looked up): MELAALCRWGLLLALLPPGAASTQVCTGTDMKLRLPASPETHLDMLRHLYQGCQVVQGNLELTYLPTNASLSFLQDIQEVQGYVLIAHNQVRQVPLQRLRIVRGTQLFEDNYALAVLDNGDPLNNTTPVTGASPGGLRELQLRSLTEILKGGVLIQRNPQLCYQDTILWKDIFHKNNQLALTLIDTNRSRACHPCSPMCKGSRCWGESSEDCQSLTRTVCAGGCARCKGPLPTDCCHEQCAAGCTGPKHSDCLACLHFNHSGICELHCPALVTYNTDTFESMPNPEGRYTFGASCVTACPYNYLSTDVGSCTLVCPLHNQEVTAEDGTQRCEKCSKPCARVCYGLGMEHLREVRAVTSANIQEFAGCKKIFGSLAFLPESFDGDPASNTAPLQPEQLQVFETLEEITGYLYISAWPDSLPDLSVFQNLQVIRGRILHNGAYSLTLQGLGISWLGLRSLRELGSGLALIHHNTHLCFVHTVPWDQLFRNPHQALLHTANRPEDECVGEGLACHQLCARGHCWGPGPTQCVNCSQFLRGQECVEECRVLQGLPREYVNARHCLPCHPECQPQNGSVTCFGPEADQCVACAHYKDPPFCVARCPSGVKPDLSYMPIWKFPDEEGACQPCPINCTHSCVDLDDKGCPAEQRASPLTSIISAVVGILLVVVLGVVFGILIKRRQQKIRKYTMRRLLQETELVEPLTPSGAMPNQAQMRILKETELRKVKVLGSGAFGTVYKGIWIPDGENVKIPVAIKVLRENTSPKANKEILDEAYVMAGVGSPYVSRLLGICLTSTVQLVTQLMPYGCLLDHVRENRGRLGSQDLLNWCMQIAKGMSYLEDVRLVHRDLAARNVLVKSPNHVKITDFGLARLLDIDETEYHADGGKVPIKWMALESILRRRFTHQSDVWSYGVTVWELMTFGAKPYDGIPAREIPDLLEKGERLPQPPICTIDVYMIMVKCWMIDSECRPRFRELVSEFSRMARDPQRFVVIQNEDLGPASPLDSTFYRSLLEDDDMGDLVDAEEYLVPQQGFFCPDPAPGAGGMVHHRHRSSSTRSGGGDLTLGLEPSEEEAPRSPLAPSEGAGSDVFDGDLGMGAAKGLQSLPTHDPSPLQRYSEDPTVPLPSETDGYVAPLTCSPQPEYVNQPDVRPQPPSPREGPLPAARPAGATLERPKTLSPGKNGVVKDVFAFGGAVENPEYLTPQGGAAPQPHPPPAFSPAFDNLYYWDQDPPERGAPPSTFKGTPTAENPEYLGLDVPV
Test [3] is described as follows: SK-BR-3 cell growth inhibitors, pilot screen, 24 h, human (AID 572;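 active = viability at or below 10% of carrier control in both of two separate runs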;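 note: compound exposure lasted between 18 and 24 h rather than exactly 24 h; 100% = carrier-treated control wells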). The following applies: SK-BR-3 viability, CellTiter-Glo luminescence, at 10 µM, stronger effect = lower value. A general note: ATP-based viability assays read luminescence as a measure of living cells.
A short description of test [4]: HUVEC growth inhibition – cell-based, human, primary screen (AID 575).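 Note: 100% = median of untreated cell wells with 0.1% DMSO on each plate.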 The following applies: HUVEC proliferation, CellTiter-Glo luminescence, 72 h; at 10 µM; stronger effect = lower value. The essentials: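 Material: primary human umbilical vein endothelial cells / Schedule: 72 h exposure, 37 °C, 5% CO2, 30 min RT equilibration / Signal: ATP-based CellTiter-Glo luminescent read / Read-out basis: percent of median DMSO-control luminescence / Control set: 32 DMSO-only cell-control wells (high), 32 MePR drug-control wells (low) per plate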

A short description of test [5]: growth inhibitors of H69AR lung tumor, primary screen, human, duplicate replicates (AID 580;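 active = viability at or under a set limit in both replicates, limit being median viability minus 3 SD, cut at about 48% in these data, passing the limit was not always enough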;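 note: 100% = mean luminescence of untreated wells and 0% = no signal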). The following applies: H69AR lung tumor cells viability, ATP luminescence, 72 h; at 10 µM; stronger effect = lower value.
Test [6] is described as follows: reversal of MRP1-mediated doxorubicin resistance, pilot screen, H69AR cells, doxorubicin co-treatment (AID 601;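 active = viability loss from added drug above about 55%, and viability with drug at most 40%, in both replicates, limit read from the data, passing the limit was not always enough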). The conditions noted are these: CellTiter-Glo, 72 h, at 10 µM; for differential viability (reversal): stronger effect = higher value.
The nature of test [7]: 384-well plate pilot, post-Golgi transport modulator project, inhibition of yeast transport mutant growth (AID 636; in the data active = inhibition above about 31%). The following applies: absorbance 615 nm, about 18 h, stronger effect = higher value.
A short description of test [8]: growth suppression of yeast trafficking mutant, preliminary HTS, modulators of trafficking downstream of Golgi apparatus project, 1536-format plate, OD 615 nm (AID 637; in the data active = inhibition above about 30%). The conditions noted are these: yeast transport mutant growth, absorbance 615 nm, 18 h; stronger effect = higher value.
Setting [9] is: H69AR cells + 2 uM doxorubicin, measured here: viability with 2 uM doxorubicin, stronger effect = lower value.
Where [10] appears, read: H69AR cells, compound alone cytotoxicity.

Activity calls are given as the source filed them.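 Rule for the calls, unless noted: active = viability at or below 30% in both replicate assays; inconclusive = viability at or below 30% in just one of the two assays; inactive = the rest.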

For `CCn1c(=N)n(CC(O)c2ccco2)c2ccccc21` (stereo not given), the viability (in general, a read-out of living cells in per cent, often relative to untreated cells) is 94.5% in test [1]; 94.5% (inactive) in test [3]; 116% (inactive) in test [4]; 90.4% (inactive) in test [5]; 80.1% in test [6] (setting [9]); 90.4% in test [6] (setting [10]). Further, the Her2 level in test [2] is 119% (inactive). The differential viability (reversal) in test [6] (H69AR cells + 2 uM doxorubicin) is 10.3% (inactive). Further, the inhibition – broadly, the drop in the measured response relative to a control, in per cent – in test [7] is -4.49% (inactive); in test [8], 4.67% (inactive).

For the molecule `CCC(=O)N1C(=O)CCN(C(C)=O)c2ccccc21`, the viability in test [1] is 86.5%; in test [3], 86.5% (inactive); in test [4], 100% (inactive); in test [5], 103% (inactive); in test [6] (setting [9]), 104%; in test [6] (setting [10]), 103%. In test [2], the Her2 level is 106% (inactive). Further, in test [6] (H69AR cells + 2 uM doxorubicin), the differential viability (reversal) was -1.28% (inactive). Besides, the inhibition in test [7] was -4.67% (inactive); in test [8], 0.32% (inactive).

`O=C1CN(Cc2ccccc2)C(=NCc2ccco2)S1`: the viability in test [1] was 97%; in test [3] it was 97% (inactive); in test [4], 97.7% (inactive); in test [5], 86.7% (inactive); in test [6] (setting [9]), 81.8%; in test [6] (setting [10]), 86.7%. Further, the Her2 level in test [2] is 74% (inactive). For the same molecule, the differential viability (reversal) in test [6] (H69AR cells + 2 uM doxorubicin) was 4.9% (inactive). In addition, the inhibition in test [7] was -6.49% (inactive); in test [8], 2.95% (inactive).

Consider `C=C(C)c1cccc(C(C)(C)NC(=O)Nc2ncccn2)c1`, for which the viability was 97.5% in test [1]; 97.5% (inactive) in test [3]; 81% (inactive) in test [4]; 66.7% (inactive) in test [5]; 75.7% in test [6] (setting [9]); 66.7% in test [6] (setting [10]). The Her2 level in test [2] is 107% (inactive). Moreover, in test [6] (H69AR cells + 2 uM doxorubicin), the differential viability (reversal) was -9% (inactive). Besides, the inhibition was -4.08% (inactive) in test [7] and -4.73% (inactive) in test [8].

On to `CCOc1ccc(-c2nnn(CC(=O)N3CCN(c4ccc(F)cc4)CC3)n2)cc1OCC`, for which the viability in test [1] is 111%; in test [3] it was 111% (inactive); in test [4] it was 76% (inactive); in test [5] it was 81.9% (inactive); in test [6] (setting [9]), 92%; in test [6] (setting [10]), 81.9%. For the same molecule, the Her2 level in test [2] is 102% (inactive). For the same molecule, the differential viability (reversal) in test [6] (H69AR cells + 2 uM doxorubicin) is -10.1% (inactive). Moreover, the values for the inhibition in test [7] and in test [8] were -2.93% (inactive) and -0.33% (inactive), respectively.

For the molecule `NC(=O)c1c(NC(=O)CN2CCCC2)sc2c1CCCC2`, the viability in test [1] is 104%; in test [3], 104% (inactive); in test [4] it was 95.9% (inactive); in test [5] it was 91.3% (inactive); in test [6] (setting [9]), 86.6%; in test [6] (setting [10]) it was 91.3%. The Her2 level in test [2] was 114% (inactive). Further, the differential viability (reversal) in test [6] (H69AR cells + 2 uM doxorubicin) was 4.73% (inactive). For the same molecule, the figures for the inhibition in test [7] and in test [8] were -0.8% (inactive) and -5.57% (inactive), respectively.

Take `CCN(CC)c1ccc(-c2c(C#N)c(N)nc(OC)c2C#N)cc1`: the viability in test [1] is 75.5%; in test [3], 75.5% (inactive); in test [4], 81.3% (inactive); in test [5], 79.4% (inactive); in test [6] (setting [9]), 83.5%; in test [6] (setting [10]), 79.4%. Moreover, in test [2], the Her2 level is 88.5% (inactive). Also, in test [6] (H69AR cells + 2 uM doxorubicin), the differential viability (reversal) was -4.16% (inactive). The inhibition in test [7] was -1.17% (inactive); in test [8], -8.36% (inactive).

On to `Cc1cc(C)nc(NC(=O)c2c(-c3c(Cl)cccc3Cl)noc2C)n1`, for which the viability in test [1] is 84%; in test [3], 84% (inactive); in test [4], 94% (inactive); in test [5], 85.1% (inactive); in test [6] (setting [9]), 90.3%; in test [6] (setting [10]), 85.1%. Further, in test [2], the Her2 level was 98.5% (inactive). Also, the differential viability (reversal) in test [6] (H69AR cells + 2 uM doxorubicin) was -5.23% (inactive). Also, the values for the inhibition in test [7] and in test [8] were -7.73% (inactive) and -6.03% (inactive), respectively.

Turning to `O=C(CCCC(=O)OCC(=O)NC1CCCC1)Nc1ccccn1`, the viability was 95.5% in test [1]; 95.5% (inactive) in test [3]; 98.1% (inactive) in test [4]; 96.9% (inactive) in test [5]; 103% in test [6] (setting [9]); 96.9% in test [6] (setting [10]). Besides, in test [2], the Her2 level was 88% (inactive). Besides, in test [6] (H69AR cells + 2 uM doxorubicin), the differential viability (reversal) was -6.12% (inactive). In addition, the inhibition in test [7] is -6.8% (inactive); in test [8] it was 3.28% (inactive).

As for `CCC(=O)c1ccc(OC(=O)c2ccc(Br)o2)cc1`, the viability was 102% in test [1]; 102% (inactive) in test [3]; 98% (inactive) in test [4]; 108% (inactive) in test [5]; 99.9% in test [6] (setting [9]); 108% in test [6] (setting [10]). Moreover, the Her2 level in test [2] was 78.5% (inactive). Also, in test [6] (H69AR cells + 2 uM doxorubicin), the differential viability (reversal) was 8.45% (inactive). For the same molecule, the inhibition in test [7] was -4.67% (inactive); in test [8] it was 8.2% (inactive).

On to `Cc1ccc(-c2noc(C3CCCN(C(=O)c4ccc(F)cc4F)C3)n2)cc1` (stereo not given), for which the viability is 99% in test [1]; 99% (inactive) in test [3]; 87.4% (inactive) in test [4]; 90% (inactive) in test [5]; 88.1% in test [6] (setting [9]); 90% in test [6] (setting [10]). Further, the Her2 level in test [2] is 94% (inactive). Moreover, the differential viability (reversal) in test [6] (H69AR cells + 2 uM doxorubicin) was 1.88% (inactive). Also, the results for the inhibition in test [7] and in test [8] were -2.16% (inactive) and -9% (inactive), respectively.

In the case of `C/C(N)=C(/C#N)C(=O)COC(=O)c1cc(C)n(-c2ccc(F)cc2)c1C`, the viability in test [1] was 91%; in test [3] it was 91% (inactive); in test [4], 49.4% (inactive); in test [5] it was 98.1% (inactive); in test [6] (setting [9]), 98.2%; in test [6] (setting [10]) it was 98.1%. Also, the Her2 level in test [2] was 97.5% (inactive). Also, the differential viability (reversal) in test [6] (H69AR cells + 2 uM doxorubicin) is -0.13% (inactive). In addition, the results for the inhibition in test [7] and in test [8] were -4.53% (inactive) and -1.45% (inactive), respectively.

Take `CN(C)S(=O)(=O)c1ccc(C(=O)NCc2cccs2)cc1`: the viability in test [1] is 82%; in test [3] it was 82% (inactive); in test [4] it was 101% (inactive); in test [5], 101% (inactive); in test [6] (setting [9]) it was 92.8%; in test [6] (setting [10]), 101%. For the same molecule, the Her2 level in test [2] was 87% (inactive). In addition, the differential viability (reversal) in test [6] (H69AR cells + 2 uM doxorubicin) was 8.48% (inactive). Besides, the inhibition is -4.05% (inactive) in test [7] and 3.81% (inactive) in test [8].

For the molecule `CCn1c(SCC(=O)N2CCCc3ccccc32)nnc1-c1cccs1`, the viability in test [1] was 85.5%; in test [3] it was 85.5% (inactive); in test [4] it was 83.3% (inactive); in test [5] it was 87.5% (inactive); in test [6] (setting [9]) it was 82.2%; in test [6] (setting [10]), 87.5%. Moreover, the Her2 level in test [2] was 72.5% (inactive). The differential viability (reversal) in test [6] (H69AR cells + 2 uM doxorubicin) is 5.33% (inactive). Moreover, the inhibition is -5.87% (inactive) in test [7] and 0.16% (inactive) in test [8].
